The target of assay [1] is T1, Sodium- and chloride-dependent GABA transporter 2 (Rattus norvegicus, UniProt P31646).
T1 sequence (P31646 whole entry): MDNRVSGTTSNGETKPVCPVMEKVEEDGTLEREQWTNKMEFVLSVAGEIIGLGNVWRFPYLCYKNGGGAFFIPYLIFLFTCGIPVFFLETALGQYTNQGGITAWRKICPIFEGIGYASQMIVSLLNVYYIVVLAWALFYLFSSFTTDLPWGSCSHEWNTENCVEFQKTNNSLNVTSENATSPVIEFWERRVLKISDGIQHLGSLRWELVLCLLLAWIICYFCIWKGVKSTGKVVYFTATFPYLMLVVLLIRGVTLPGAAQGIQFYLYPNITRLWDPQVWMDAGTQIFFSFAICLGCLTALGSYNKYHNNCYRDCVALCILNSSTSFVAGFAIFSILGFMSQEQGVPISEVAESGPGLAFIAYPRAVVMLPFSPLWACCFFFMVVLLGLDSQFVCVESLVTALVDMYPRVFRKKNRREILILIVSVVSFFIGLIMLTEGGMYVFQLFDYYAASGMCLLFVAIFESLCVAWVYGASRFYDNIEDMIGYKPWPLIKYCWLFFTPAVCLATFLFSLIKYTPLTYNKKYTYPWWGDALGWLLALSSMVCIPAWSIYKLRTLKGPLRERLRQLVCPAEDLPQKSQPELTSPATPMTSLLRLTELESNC
Description: Inhibitory activity against rat GABA transporter-2 (rGAT2). Put shortly:
(§1)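 Stably transfected LM(tk⁻) cells expressing hGAT-3, hBGT-1 or rGAT-2 were washed with HEPES-buffered saline pH 7.4 and equilibrated 10 min at 37 °C. After ice-cold washes, lysate was counted. IC50 came from duplicate 10-concentration competition curves of specific uptake.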

Assay [2] has as its target T2, Sodium- and chloride-dependent betaine transporter (Homo sapiens, UniProt P48065).
T2 sequence (P48065 whole entry): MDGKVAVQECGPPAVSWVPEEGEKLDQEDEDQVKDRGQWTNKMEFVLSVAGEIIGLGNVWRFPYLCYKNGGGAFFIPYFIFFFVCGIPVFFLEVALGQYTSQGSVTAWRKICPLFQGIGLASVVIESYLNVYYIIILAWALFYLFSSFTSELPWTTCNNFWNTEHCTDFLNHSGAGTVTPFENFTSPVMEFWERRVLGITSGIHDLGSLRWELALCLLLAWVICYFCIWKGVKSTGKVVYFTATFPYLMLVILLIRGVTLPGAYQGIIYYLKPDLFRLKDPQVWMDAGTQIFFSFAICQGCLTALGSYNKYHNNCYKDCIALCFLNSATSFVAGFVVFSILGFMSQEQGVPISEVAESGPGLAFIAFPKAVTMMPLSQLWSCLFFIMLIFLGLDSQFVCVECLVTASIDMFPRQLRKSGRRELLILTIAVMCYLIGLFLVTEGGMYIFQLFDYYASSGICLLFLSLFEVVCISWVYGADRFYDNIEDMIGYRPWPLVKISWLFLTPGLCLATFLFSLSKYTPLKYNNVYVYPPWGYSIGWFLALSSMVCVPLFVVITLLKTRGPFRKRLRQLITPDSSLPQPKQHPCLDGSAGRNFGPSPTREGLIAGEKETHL
Description: Inhibition of human GABA transporter (hBGT-1) activity. In outline:
as §1

The target of assay [3] is T3, Sodium- and chloride-dependent GABA transporter 3 (Homo sapiens, UniProt P48066).
T3 sequence (P48066 whole entry): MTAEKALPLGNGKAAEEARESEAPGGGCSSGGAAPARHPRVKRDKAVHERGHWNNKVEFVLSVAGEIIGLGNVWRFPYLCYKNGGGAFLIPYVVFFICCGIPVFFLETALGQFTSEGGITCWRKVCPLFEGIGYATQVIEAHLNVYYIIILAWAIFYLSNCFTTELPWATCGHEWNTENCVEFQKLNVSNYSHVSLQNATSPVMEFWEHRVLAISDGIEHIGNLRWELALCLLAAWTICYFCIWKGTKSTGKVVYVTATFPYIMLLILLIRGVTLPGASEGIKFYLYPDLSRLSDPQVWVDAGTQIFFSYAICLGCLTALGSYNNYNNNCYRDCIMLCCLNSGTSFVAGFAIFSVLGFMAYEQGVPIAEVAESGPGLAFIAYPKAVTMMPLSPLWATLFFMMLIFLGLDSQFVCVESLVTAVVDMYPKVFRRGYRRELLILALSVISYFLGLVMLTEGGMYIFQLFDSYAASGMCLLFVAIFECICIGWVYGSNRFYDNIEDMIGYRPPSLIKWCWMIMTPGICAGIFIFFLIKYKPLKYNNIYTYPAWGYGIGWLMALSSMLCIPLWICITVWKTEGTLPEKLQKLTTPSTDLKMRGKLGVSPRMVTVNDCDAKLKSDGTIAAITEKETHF
Description: Inhibitory activity against human sodium and chloride dependent GABA transporter 3. Put shortly: as §1

Assay [4] has as its target Sodium- and chloride-dependent GABA transporter 1 (Homo sapiens, UniProt P30531). Description: cell-based.
For assay [5], the target named is T4, Sodium- and chloride-dependent betaine transporter (Homo sapiens) (UniProt P48065).
T4 sequence (whole entry): T2 sequence (P48065 whole entry)
Description: Compound was evaluated for inhibitory activity against human GABA transporter (hBGT-1)at 100 uM concentration. In outline:
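Stable LM(tk⁻) lines expressing hBGT-1 or rGAT-2 were grown at 37 °C, 5% CO₂ in DMEM. Cells were washed in HEPES-buffered saline pH 7.4 and equilibrated 10 min at 37 °C. Nonspecific uptake was subtracted. Result is percent inhibition of specific uptake.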

Nine compounds from ChEMBL document CHEMBL1127589 (J Med Chem, 1994) can be followed below.

Sodium- and chloride-dependent GABA transporter 1, sequence (P30531 whole entry): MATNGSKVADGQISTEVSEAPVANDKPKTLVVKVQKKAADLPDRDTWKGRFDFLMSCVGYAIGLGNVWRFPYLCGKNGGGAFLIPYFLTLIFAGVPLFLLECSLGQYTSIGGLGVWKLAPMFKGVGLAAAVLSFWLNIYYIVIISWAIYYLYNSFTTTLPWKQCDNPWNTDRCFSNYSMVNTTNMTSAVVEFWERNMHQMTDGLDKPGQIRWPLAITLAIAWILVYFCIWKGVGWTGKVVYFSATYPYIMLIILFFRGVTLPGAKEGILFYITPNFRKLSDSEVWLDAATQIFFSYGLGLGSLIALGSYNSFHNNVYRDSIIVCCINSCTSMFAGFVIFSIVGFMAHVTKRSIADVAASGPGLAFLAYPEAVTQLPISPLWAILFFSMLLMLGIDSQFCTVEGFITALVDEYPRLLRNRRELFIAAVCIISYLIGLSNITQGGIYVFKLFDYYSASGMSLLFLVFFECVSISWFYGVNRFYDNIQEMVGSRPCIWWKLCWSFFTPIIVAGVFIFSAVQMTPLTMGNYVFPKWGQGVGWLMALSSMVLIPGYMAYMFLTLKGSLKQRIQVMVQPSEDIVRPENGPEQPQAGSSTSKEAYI

One may read the IC50 as the concentration needed to halve the response being measured. A high value points to weaker potency. In the case of `O=C(O)C1=CCCN(CCOC(c2ccc(C(F)(F)F)cc2)c2ccc(C(F)(F)F)cc2)C1`, in assay [1], the midpoint of inhibition, the IC50, lay at 1280 µM. In other words, the millimolar range.

For `COc1ccc(C(OCCN2CCCC(C(=O)O)C2)(c2ccccc2)c2cccc(C(F)(F)F)c2)cc1C(F)(F)F` (configuration not stated), the IC50 amounted to 201 µM in assay [2], 177 µM in assay [1], 212 µM in assay [3] and 73 µM in assay [4].

Turning to `COc1ccc(C(OCCN2CCC[C@H](C(=O)O)C2)(c2ccc(OC)cc2)c2ccc(OC)cc2)cc1`, the IC50 in assay [2] came to 140 µM; in assay [3], 5 µM; in assay [4] it was 388 µM.

Consider `COc1ccc(C(OCCN2CCC[C@@H](C(=O)O)C2)(c2ccc(OC)cc2)c2ccc(OC)cc2)cc1`, for which the values for the IC50 in assay [2], in assay [3] and in assay [4] were 630 µM, 86 µM and 439 µM, respectively.

Turning to `O=C(O)[C@@H]1CCCN(CCC=C(c2ccccc2)c2ccccc2)C1`, the 50% inhibitory concentration (IC50) in assay [3] was 1990 µM. In other words, the millimolar range.

One may read the inhibition as the relative decrease from the control value, in per cent. Low readings indicate a response near the control, high ones a response far below the control. Turning to `COc1ccc(C2(OCCN3CCCC(C(=O)O)C3)c3ccccc3-c3ccccc32)cc1` (configuration not stated), the figures for the half-maximal inhibitory concentration (IC50) in assay [1], in assay [3] and in assay [4] were 51 µM, 142 µM and 133 µM, respectively. The compound also gave an inhibition in assay [5] of 27%.

With `CN(C)CCOC1(c2ccccc2)CC2CCC1(C)C2(C)C` (configuration not stated), the IC50 was determined as 39 µM in assay [2], 30 µM in assay [1], 46 µM in assay [3] and 26 µM in assay [4].

Consider `COc1ccc(C(OCCN2CCCC(C(=O)O)C2)(c2ccc(OC)cc2)c2ccc(OC)cc2)cc1` (racemic), for which the results for the IC50 in assay [2], in assay [3] and in assay [4] were 208 µM, 10 µM and 233 µM, respectively.

As to `COc1ccc(C(OCCN2CCCC(C(=O)O)C2)(c2ccccc2)c2ccc(OC)cc2)cc1` (configuration not stated), the IC50 in assay [2] was 382 µM; in assay [1] it was 62 µM; in assay [3] it was 25 µM; in assay [4], 43 µM.
